According to ChEMBL document CHEMBL4428057, “Discovery, Synthesis, and Evaluation of 2,4-Diaminoquinazolines as a Novel Class of Pancreatic β-Cell-Protective Agents against Endoplasmic Reticulum (ER) Stress” (J Med Chem, 2016):
Active and inactive are the calls of the source.

What was measured:
[1] = test system: INS1; test: Reversal of tunicamycin induced PARP cleavage in rat INS-1 cells at 20 uM after 2 to 24 hrs by Western blot analysis; format: functional, cell-based
Summary of the method: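 Western blots of INS-1 cells (8×10^5/60-mm dish) treated with Tm 0.1 µg/mL ± compound 20 µM or DMSO for the indicated times. Lysates with EDTA and phosphatase inhibitors; 20 µg protein on 7% SDS-PAGE, PVDF. Primary antibodies at 1:1000 against ATF4, CHOP, cleaved caspase 3 or PARP; α-tubulin loading control; HRP secondaries. Representative of 3 experiments.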

[2] = test system: INS1; test: Reversal of tunicamycin suppressed INS2 mRNA levels in rat INS-1 cells at 20 uM after 24 hrs by qRT-PCR method; format: functional, cell-based
Summary of the method: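 INS-1 cells (4×10^5/well, 6-well plates) given Tm 0.1 µg/mL ± compound 20 µM or DMSO for 24 h. INS1, INS2, PDX1 and MafA mRNA measured by qRT-PCR with rat primers. Means of 3 replicate wells, representative of 3 independent experiments; SD.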

[3] = test system: Pancreatic beta cell; test: Suppression of tunicamycin impaired glucose-stimulated insulin secretion in human Beta cells at 10 to 20 uM preincubated for 48 hrs followed by glucose addition for 1 hr by ELISA; format: functional, cell-based
Summary of the method: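 Human islets (50 of equal size) in 96-well plates given Tm 1 µg/mL plus compound for 48 h, preincubated 1 h in KRBH (pH 7.4) with 2.5 mM glucose, then stimulated 1 h with 2.5 or 20 mM glucose. Secreted insulin by human insulin ELISA, normalized to total protein by Bradford.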

[4] = target: T1, Cyclic AMP-dependent transcription factor ATF-6 alpha (Rattus norvegicus) (UniProt G3V909); test: Inhibition of ATF6 in rat INS-1 cells assessed as suppression of tunicamycin induced Bip mRNA levels at 20 uM after 4 to 24 hrs by qRT-PCR method; format: cell-based
T1 sequence (whole entry): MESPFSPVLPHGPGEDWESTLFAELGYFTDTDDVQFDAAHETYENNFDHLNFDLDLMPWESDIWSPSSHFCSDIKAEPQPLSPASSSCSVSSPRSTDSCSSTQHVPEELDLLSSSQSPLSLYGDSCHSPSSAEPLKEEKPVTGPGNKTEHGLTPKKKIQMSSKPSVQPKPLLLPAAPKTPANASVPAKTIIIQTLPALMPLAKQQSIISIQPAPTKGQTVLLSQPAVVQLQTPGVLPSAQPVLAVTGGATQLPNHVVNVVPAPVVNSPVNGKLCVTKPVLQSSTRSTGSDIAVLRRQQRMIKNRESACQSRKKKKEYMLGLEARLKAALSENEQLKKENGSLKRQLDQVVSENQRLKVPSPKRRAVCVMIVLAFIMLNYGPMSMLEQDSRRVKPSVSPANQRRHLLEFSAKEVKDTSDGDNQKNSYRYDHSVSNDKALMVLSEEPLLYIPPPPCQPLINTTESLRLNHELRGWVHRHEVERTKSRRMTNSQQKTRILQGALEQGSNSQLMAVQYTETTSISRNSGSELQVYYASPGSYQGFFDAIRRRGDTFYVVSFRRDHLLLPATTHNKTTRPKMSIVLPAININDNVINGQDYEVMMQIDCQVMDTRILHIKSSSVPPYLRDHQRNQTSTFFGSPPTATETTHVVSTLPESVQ
Summary of the method: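 INS-1 cells seeded at 4×10^5/well in 6-well plates, given Tm 0.1 µg/mL ± compound 20 µM or DMSO for the indicated times. Bip or GRP94 mRNA measured by qRT-PCR, expressed as fold-increase over untreated control. Means of 3 replicate wells, representative of 3 independent experiments.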

[5] = test system: INS1; test: Protection against BFA induced endoplasmic reticulum stress in rat INS-1 cells assessed as increase in cell viability at 20 uM after 72 hrs by CellTiter-Glo assay; format: functional, cell-based
Summary of the method: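 INS-1 cells at 3×10^3/well (384-well) treated with brefeldin A 0.2 µg/mL ± compound 20 µM or DMSO for 72 h. Viability read as intracellular ATP by CellTiter-Glo luminescence. Means of 3 replicate wells, representative of 3 independent experiments; SD.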

COc1ccc(CNc2nc(N3CCCCC3CO)nc3ccccc23)cc1 (racemic)
active: Activity [1] | Activity [2] | Activity [3] | inhibition [4] | Activity [5]
